Screens deposited in PubChem BioAssay by several laboratories.
Only some compounds are listed: those with a hit (about 1.3% of all), similar ones and a draw of the others.
TMEM16A act = activates or potentiates the mouse TMEM16A chloride channel; HEK293 TMEM16A/YFP-H148Q/I152L, iodide quench fluorescence; hits give low values; B-score at 10 µM; 340,000 compounds, 0.3% hits; AID 623877;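 active means fluorescence-ratio B-score plate-corrected deviation score at least 3 library SD below zero, with starting fluorescence score within 5 deviations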;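 further: channel opened by trigger with iodide after compound preincubation; score built on the fluorescence ratio of max minus min over baseline; more negative score means more quench and so TMEM16A activation or potentiation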
Target sequence (Q8BHY3 whole entry, looked up): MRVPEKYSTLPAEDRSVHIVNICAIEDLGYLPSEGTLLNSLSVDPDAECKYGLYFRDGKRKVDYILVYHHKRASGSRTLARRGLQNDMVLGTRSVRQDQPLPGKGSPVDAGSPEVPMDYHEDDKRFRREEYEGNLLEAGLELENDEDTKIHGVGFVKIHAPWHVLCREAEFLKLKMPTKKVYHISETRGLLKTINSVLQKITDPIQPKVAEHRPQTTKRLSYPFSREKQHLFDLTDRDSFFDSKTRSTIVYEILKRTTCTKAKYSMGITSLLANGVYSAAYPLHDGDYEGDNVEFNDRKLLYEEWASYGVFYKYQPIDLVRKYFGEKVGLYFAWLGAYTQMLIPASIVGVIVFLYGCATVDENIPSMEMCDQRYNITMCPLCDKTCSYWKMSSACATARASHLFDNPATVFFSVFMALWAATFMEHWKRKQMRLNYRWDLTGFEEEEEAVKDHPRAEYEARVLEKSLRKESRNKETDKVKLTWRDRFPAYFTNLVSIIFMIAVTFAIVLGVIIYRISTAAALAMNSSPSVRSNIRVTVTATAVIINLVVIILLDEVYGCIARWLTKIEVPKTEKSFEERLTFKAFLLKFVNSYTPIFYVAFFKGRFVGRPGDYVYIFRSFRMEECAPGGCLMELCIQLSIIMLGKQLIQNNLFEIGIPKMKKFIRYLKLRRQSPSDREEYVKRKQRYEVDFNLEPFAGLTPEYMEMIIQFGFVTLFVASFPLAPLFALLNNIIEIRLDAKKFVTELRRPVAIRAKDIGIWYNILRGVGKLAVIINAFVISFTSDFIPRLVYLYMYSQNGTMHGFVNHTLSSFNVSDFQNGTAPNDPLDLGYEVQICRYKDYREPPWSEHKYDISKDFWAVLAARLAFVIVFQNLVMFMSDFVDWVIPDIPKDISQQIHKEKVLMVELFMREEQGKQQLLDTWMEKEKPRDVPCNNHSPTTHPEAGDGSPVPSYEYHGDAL
ANO1 block = mouse TMEM16A channel inhibition, primary screen; Q8BHY3; HEK293 TMEM16A/YFP iodide influx fluorescence, ionomycin; normalized B-score (activity score, 25-100; higher = stronger inhibition) at 10 µM; 310,000 compounds, 1.2% hits; AID 588511;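 active means ratio plate-corrected score three or more library SD toward inhibition, starting fluorescence score within five deviations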;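 further: score derived from kinetic fluorescence span divided by baseline fluorescence per well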
MT1-MMP act inh = MT1-MMP (human) activation inhibition; P50281; HT1080 RFP-PRO-GFP cells, GFP/RFP ratio fluorescence, overnight; percent of plate control window, DMSO zero; GFP/RFP ratio change, % at 20 µM; 360,000 compounds, 0.061% hits;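 active means GFP/RFP ratio change of at least 30% with cell ATP level not reduced by more than half and red fluorescence within 50% of control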
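Assay system – RFP-PRO-GFP reporter HT1080 cells · Compound dosing – single dose of 20 µM compound, 1% DMSO final · Incubation – overnight compound exposure at 37 °C · Measure – GFP/RFP fluorescence ratio · Benchmarks – DMSO wells and RFP-L50D-GFP cells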
DAGLB inh = diacylglycerol lipase beta (human) inhibition. HEK293T DAGLB membrane lysate, EnzChek fluorogenic substrate. inhibition, % at 5.17 µM. 340,000 compounds, 0.059% hits. AID 504411; in the data active means inhibition above about 34%;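 further: 0% = enzyme with vehicle and 100% = wells lacking enzyme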
TMEM16A reconf = TMEM16A (mouse) chloride channel inhibition, re-confirmation. shares compounds with ANO1 block. HEK293 TMEM16A/YFP-H148Q, iodide quench fluorescence; ionomycin added to raise cell calcium. inhibition, % at 10 µM. 2,300 compounds, 39% hits. AID 652189;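 active means mean duplicate percent inhibition, scaled so buffer wells are 0 and the reference blocker 100, over three buffer SD above buffer mean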
TMEM16A Ca cntr = counter-screen for TMEM16A inhibitors: effect on calcium mobilization; shares compounds with ANO1 block; calcium response (% of ionomycin), % at 10 µM; AID 652231; 2,300 compounds, 2% hits; TMEM16A/YFP HEK293, Fluo4 calcium mobilization;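 active means duplicate-averaged calcium signal over 20% of the ionomycin maximum, relative to buffer baseline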;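 further: each well's signal is peak minus trough fluorescence divided by its pre-addition baseline; 0% = buffer wells and 100% = ionomycin wells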
Parental YFP cnt = acts in parental YFP-HEK293 cells lacking TMEM16A, counter-screen; shares compounds with ANO1 block; iodide YFP quench, ionomycin; YFP ratio F(max-min)/F0 at 10 µM; 2,300 tested, under 10 active; AID 652233;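 active means yellow fluorescent protein signal ratio exceeding the buffer control mean by over 5 SD of those controls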;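 further: ratio is mean of duplicate wells from kinetic YFP trace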
ClC-1 rat inh = rat ClC-1 inhibition, TMEM16A specificity screen; ratio percent, % at 10 µM; CHO ClC-1-YFP, iodide influx fluorescence quench; iodide control reads 0, buffer control 100; shares compounds with ANO1 block; 2,300 tested, under 10 active; AID 652236;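 active means duplicate-mean ratio percent above the mean of iodide-only control wells, which defines zero, plus 5 of their SD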;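 further: higher percent means stronger block of ClC-1 iodide influx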
An asterisk follows results filed as active; i = inactive; x = no result shown.

SMILES	TMEM16A act	ANO1 block	MT1-MMP act inh	DAGLB inh	TMEM16A reconf	TMEM16A Ca cntr	Parental YFP cnt	ClC-1 rat inh
COc1ccc(CC(=O)NCc2cccc(Cl)c2)cc1S(=O)(=O)N1CCOCC1	x	x	3	-1	x	x	x	x
COc1ccc(-c2c3c(nc4sc5c(Cl)nc(C)nc5c24)CCC3)cc1	i	100*	-3	-4	i	i	-1.2	-7
Cc1csc(NC(=O)CCCSc2nc3ccccc3s2)n1	i	100*	2	0	i	32%*	-0.99	-11
Cc1cccc(NC(=O)C(=O)NNC(=O)c2ccc(C(C)(C)C)cc2)c1	i	i	4	15	x	x	x	x
Cc1nc2cc(Cl)c([N+](=O)[O-])cc2s1	i	i	1	0	x	x	x	x
O=C(Cn1c(=O)n(-c2cccc(C(F)(F)F)c2)c(=O)c2sccc21)NCC1CCCO1 (stereo not given)	i	25*	0	1	i	i	-1.2	2
CCOC(=O)c1c(-c2ccccc2)oc2ccc(OCC(O)CN(C)C)cc12 (stereo not given)	i	i	0	-2	x	x	x	x
O=C(COc1ccc(Br)cc1)Nc1ccc(Cc2ccncc2)cc1	i	100*	2	-3	i	i	-1.2	-8
CCn1c(Cc2c(C)[nH]c3ccccc23)nnc1SCC(=O)NCc1ccccc1	i	i	2	2	x	x	x	x
CCC(Sc1nc(C)cc(=O)[nH]1)C(=O)Nc1nc(-c2ccccc2)cs1 (stereo not given)	i	25*	1	6	43%*	i	-1.1	-10
COc1cc(O)cc2c1[C@@H]1Oc3c(ccc(O)c3CC=C(C)C)[C@@H]1CO2	i	25*	-6	-2	30%*	i	-0.96	-10
CCOC(=O)c1cnn(-c2cc(C)cc(C)c2)c1N	i	i	1	-1	x	x	x	x
C/C(=C\C(=O)c1ccc(F)cc1)NCc1ccc2c(c1)OCO2	-52*	100*	5	-3	i	i	-1.2	-18
Nc1ccc(C2=Nc3cccc4cccc(c34)N2)cc1	i	x	-5	5	x	x	x	x
Cc1nc2ccccn2c1-c1csc(NCc2ccco2)n1	i	25*	11	2	i	i	-0.96	-8
COC(=O)c1sc(NC(=O)C2CCCO2)c(C(=O)OC)c1C (stereo not given)	i	25*	-6	1	i	i	-1.2	-17
Cc1ccccc1Nc1nc(NCc2ccco2)c2ccccc2n1	i	25*	-5	-1	32%*	i	-1.2	-7
Clc1ccc2nc3c4ccccc4cnn3c2c1	i	i	-1	-3	x	x	x	x
CCCCNC(=O)c1ccccc1C(=O)NCCCC	i	i	0	-1	x	x	x	x
CN(C)S(=O)(=O)c1cccc(COC(=O)c2ccc(Cl)cc2O)c1	i	100*	-3	-7	28%*	i	-0.88	-24
CC(C)c1ccc(S(=O)(=O)/N=C2\C=C(NS(=O)(=O)c3ccccc3)C(=O)c3ccccc32)cc1	i	100*	2	32	91%*	i	-0.92	-24
COc1ccc(-c2sc(Nc3ccccc3)n[n+]2-c2ccc(F)cc2)cc1Br	i	i	-2	-2	x	x	x	x
CCOC(=O)Cn1nc(-c2ccc(Cl)cc2)cc1N	i	100*	1	2	i	i	-1.4	-9
CCn1c(=O)c([N+](=O)[O-])c(N2CCSCC2)c2ccccc21	i	25*	2	2	i	i	-0.85	-8
